High-throughput results: PubChem, several laboratories
TNF necrop inh: TNF-alpha cell death inhibition in Jurkat FADD-/- cells | Jurkat FADD-/- TNF necroptosis rescue, ATP luminescence, 24 h; 0 = TNF only, 100 = no-TNF cells | activation (protection from cell death), % at 10 µM | actives 0.068% (n = 220,000);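 active means activation, meaning protection from cell death, of at least 50% relative to plate controls; inactive means activation below 50%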;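 further: necroptosis triggered by 40 ng/mL TNF-alpha added together with compound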
M18AAP inhibitor: blocks P. falciparum M18 aspartyl aminopeptidase; actives 1.2% (n = 290,000); recombinant PfM18AAP, H-Glu-NHMec fluorogenic cleavage; inhibition, % at 7.35 µM;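 active means inhibition above the campaign mean inhibition over all tested compounds plus 3 SD, cut at about 28% in these data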
L929 necroptosis: L929 zVAD cell death inhibition; L929 zVAD necroptosis rescue, ATP luminescence, 24 h; with zVAD 60 µM; viability rescue, % at 10 µM; actives 0.38% (n = 220,000);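 active means activation, scaled between plate controls, above about 75%, limit read from the data; inactive means activation under that limit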
Tb hexokinase: blocks Trypanosoma brucei hexokinase 1 activity; recombinant TbHK1, G6PDH-coupled NADH A340; inhibition, % at 10 µM; actives 0.11% (n = 220,000); AID 1430;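 active means inhibition of 50% or more in the single-dose primary screen; inactive means inhibition below 50%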
Hep lipid drop: hepatic lipid droplet formation modulation; AML12 mouse hepatocytes, oleate lipid droplets, BODIPY imaging; AID 1656; inhibition, % at 6.5 µM; actives 0.4% (n = 240,000);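 active means lipid droplet intensity inhibited by at least 50%, with more than 500 cells counted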
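material = mouse AML12 hepatocyte cell line, fixed after treatment | also added = 100 µM oleic acid challenge | doses = compound at 6.5 µM only | schedule = overnight exposure | technique = Image-based BODIPY and DAPI two-channel analysis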
RBBP9 inhibitor: inhibitors of human serine hydrolase RBBP9 | inhibition, % at 7.94 µM | actives 0.2% (n = 220,000) | recombinant RBBP9, FP-Rh probe fluorescence polarization;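 active means inhibition above the campaign mean of all tested compounds plus 3 SD, cut at about 14% in these data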
Target sequence (O75884 whole entry, looked up): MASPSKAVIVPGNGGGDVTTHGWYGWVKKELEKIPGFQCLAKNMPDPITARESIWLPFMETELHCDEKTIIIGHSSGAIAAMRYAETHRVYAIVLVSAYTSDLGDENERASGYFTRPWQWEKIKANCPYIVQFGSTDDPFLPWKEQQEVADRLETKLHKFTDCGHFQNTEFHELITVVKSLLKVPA
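System: RBBP9 protein | Quantity: 2.5 µM RBBP9 dispensing solution, before mixing | Reagent: FP-Rh probe, 375 nM dispensing solution | Timing: Enzyme-compound preincubation 30 min, then probe labeling 45 min, 25 °C | Measured by: Fluorescence polarization | Read-out: % inhibition | Replication: One well per compound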
Of the large screens only hits and unclear results are named; the others gave an inactive call. Sampled rows, rich in hits. Any-hit rate of the full collection: about 2%.

O=C(CSc1nc2ccccc2s1)Nc1ccc(Cl)c(C(=O)O)c1	none
C#CC(=O)N(c1ccc(OC)cc1OC)C(C(=O)NC1CCCC1)c1cccs1 (stereo unspecified)	Hep lipid drop 122.6
O=C(CC1Sc2ncnn2C1=O)Nc1ccc(Cl)cc1 (stereo unspecified)	M18AAP inhibitor 29.8
N#Cc1c(NC(=O)CCC(=O)O)sc2c1CCCCC2	M18AAP inhibitor 30.6
Cc1cccc2sc(NNC(=O)c3cc(-c4cccs4)nc4ccccc34)nc12	M18AAP inhibitor 31 (no result: L929 necroptosis)
C/C(CC(=O)NCc1ccco1)=N\NC(=O)C(c1ccccc1)c1ccccc1	L929 necroptosis 76.8 (no result: Hep lipid drop)
CC(=O)Nc1nc(-c2cc([N+](=O)[O-])cs2)cs1	none
Cc1ccc(NC(=O)CN2CCOCC2)cc1C	none (no result: TNF necrop inh, L929 necroptosis, Tb hexokinase, RBBP9 inhibitor)
O=C(NN=C1CCCC1)c1ccc(O)cc1O	M18AAP inhibitor 31 (no result: TNF necrop inh, L929 necroptosis, Tb hexokinase, RBBP9 inhibitor)
Cc1ccc(-n2c(COc3ccccc3)n[nH]c2=S)cc1	none
Cc1nc2cc(C(=O)N3c4ccccc4CC3C)ccc2s1 (stereo unspecified)	none
CCOC(=O)c1ccc(N2C(=O)CC(Sc3ncccn3)C2=O)cc1 (stereo unspecified)	none (no result: TNF necrop inh, L929 necroptosis, Tb hexokinase, RBBP9 inhibitor)
N=C1/C(=C\c2coc3ccc(O)cc3c2=O)C(=O)N=C2SC=CN12	M18AAP inhibitor 48.9
CCOc1ccc(C2C3=C(CCCC3=O)Nc3ccc4ncccc4c32)cc1 (stereo unspecified)	none
CCOC(=O)c1ccc(CNCc2ccccc2)cc1	none
Nc1c(/C=C2/C=CC(=O)C(O)=C2)c(=O)nc2sc(CC(=O)N3CCCCC3)nn12	M18AAP inhibitor 63.7 (no result: TNF necrop inh, L929 necroptosis, Tb hexokinase, RBBP9 inhibitor)
CC1(C)CC(=O)C2=C(C1)NC(SCC(=O)Nc1ccccc1)=C(C#N)C21CCCCC1	none (no result: Hep lipid drop)
COc1cc(/C=C2\C(=N)N3N=CSC3=NC2=O)ccc1OS(=O)(=O)c1ccccc1[N+](=O)[O-]	M18AAP inhibitor 29 (no result: TNF necrop inh, L929 necroptosis, Tb hexokinase, RBBP9 inhibitor)
O=C(CCl)Nc1nc(-c2ccco2)c(-c2ccco2)s1	M18AAP inhibitor 36.0
O=C(NNc1nc2c(F)cc(F)cc2s1)C1COc2ccccc2O1 (stereo unspecified)	none
CN1C/C(=C/c2cccnc2)C(=O)/C(=C/c2cccnc2)C1	TNF necrop inh 80
Cc1[nH]n(-c2ccccc2)c(=O)c1C(C[N+](=O)[O-])c1ccc(F)cc1 (stereo unspecified)	M18AAP inhibitor 30
O=C(Nc1ccc2c(c1)OCO2)c1cc2ncc(Br)cn2n1	Hep lipid drop 69
C#CCOCCOCCOCCNc1nc(N2CCN(C(=O)[C@H](CCCCN)n3cc(C(N)CO)nn3)CC2)nc(N2CCN(C(=O)[C@H](CCC(=O)O)n3cc(C(N)[C@H](C)CC)nn3)CC2)n1 (stereo partly specified)	none
Nc1[nH]ncc1-c1ccc(F)cc1	none
COCCNS(=O)(=O)c1ccc(SC)cc1	TNF necrop inh 50
Cc1cccc(NC(=S)N=Nc2c(O)n(CN3CCOCC3)c3ccccc23)c1C	none
O=C(O)CC/C(=N\Nc1ccc([N+](=O)[O-])cc1S(=O)(=O)N1CCOCC1)c1cccs1	M18AAP inhibitor 30.4
CCCS(=O)(=O)N1CCC(C(=O)NCCN(CC)c2ccccc2)CC1	M18AAP inhibitor 31
O=c1[nH][nH]c(=S)n1C1CCCCC1	M18AAP inhibitor 58
O=[N+]([O-])c1ccc(Nc2ccccc2)nc1	TNF necrop inh 90.2
CC(=O)N(CC1CCCO1)c1nnc(-c2ccccn2)s1 (stereo unspecified)	TNF necrop inh 65.1 (no result: Hep lipid drop)
CN1CCN(c2ccc(NC(=O)C(C)(c3ccccc3)c3ccccc3)cc2)CC1	none (no result: TNF necrop inh, L929 necroptosis, Tb hexokinase, RBBP9 inhibitor)
CCCCCC(=O)Nc1sc(C)c(C)c1C#N	none
C(=C\c1ccccc1)/C=N/Nc1nc2ccccc2s1	none (no result: Hep lipid drop)
CS(=O)(=O)N1N=C(c2ccco2)CC1c1ccc(Cl)cc1Cl (stereo unspecified)	none
O=C(O)C1CCc2sc3[nH]c(=S)n(-c4ccccc4)c(=O)c3c21 (stereo unspecified)	M18AAP inhibitor 30.6
O=C(N/N=C/c1ccc(Cl)cc1)c1n[nH]c2c1CCCC2	none
CCOC(=O)c1cc(COc2cc(Cl)cc(Cl)c2)on1	none
CC(C)C(=O)N(c1ccc2oc(=O)sc2c1)S(=O)(=O)c1ccccc1	none
C=CCN1C(=O)C2(NNc3ccccc3O2)c2ccccc21 (stereo unspecified)	M18AAP inhibitor 31.4
O=C(Nc1nc(-c2ccc3c(c2)OCO3)cs1)C1CC1	L929 necroptosis 76
O=C1C=C(Nc2ccc(Cl)cc2)CC(c2ccco2)C1 (stereo unspecified)	none
Cc1ccc2c(c1)N=C(c1ccc(Cl)cc1)CO2	M18AAP inhibitor 29
CC(C)(C)c1ccc(/C=N/n2cnnc2)cc1	none
OCCn1c(-c2ccc(F)cc2)csc1=Nc1ccccc1	M18AAP inhibitor 41 (no result: L929 necroptosis)
COC(=O)c1ccc(COC(=O)c2ccc(-n3cnnn3)cc2)o1	none (no result: Hep lipid drop)
C/C(CC(=O)NCc1ccco1)=N\NC(=O)Cc1ccccc1	none (no result: Hep lipid drop)
O=C(CN1CCOc2ccccc21)NCc1ccco1	none (no result: Hep lipid drop)
COc1cccc(NC(=O)c2cc(-c3cccnc3)nc3c(Cl)cccc23)c1	L929 necroptosis 83.8 (no result: Hep lipid drop)
CC1CCN(c2cc(N3CCN(C(=O)c4ccc(F)c(F)c4)CC3)c([N+](=O)[O-])cc2F)CC1	none
COc1ccc(CCC(=O)Nc2ncc(C)s2)cc1	none (no result: TNF necrop inh, L929 necroptosis, Tb hexokinase, RBBP9 inhibitor)
Nc1nc(N2CCN(c3ccc(Cl)cc3)CC2)n[nH]1	none
O=C(Cn1cnc2ccc(Cl)cc2c1=O)c1cccs1	TNF necrop inh 67 (no result: Hep lipid drop)
Cc1cc2c(C)nc(N/N=C/c3ccc([N+](=O)[O-])cc3)nc2o1	M18AAP inhibitor 30
CC(C)COC(=O)Cn1cnc2ccc(Br)cc2c1=O	TNF necrop inh 57
O=C(Nc1ccc(Br)cc1F)c1cccnc1	none
Cc1c(Cl)cccc1-n1c(-c2cccnc2)n[nH]c1=S	M18AAP inhibitor 31 (no result: Hep lipid drop)
O=C1C(=O)N(CCCN2CCOCC2)C(c2ccc([N+](=O)[O-])cc2)/C1=C(/O)c1ccc2c(c1)OCO2 (stereo unspecified)	M18AAP inhibitor 30.9 (no result: TNF necrop inh, L929 necroptosis, Tb hexokinase, RBBP9 inhibitor)
O=[N+]([O-])c1ccc(Nc2ccc(F)cc2)nc1	TNF necrop inh 73.1
Cc1[nH]n(-c2ccccc2)c(=O)c1C(C[N+](=O)[O-])c1ccc(Cl)cc1 (stereo unspecified)	M18AAP inhibitor 28
CC(C)(C)c1ccc(/C=N/N2C(=O)CSC2=S)cc1	M18AAP inhibitor 31 (no result: TNF necrop inh, L929 necroptosis, Tb hexokinase, RBBP9 inhibitor)
O=[N+]([O-])c1ccc(Nc2cccc(F)c2)nc1	TNF necrop inh 70.5
CCOC(=O)C(=NC(C)CC)NNc1ccc(Br)cc1 (stereo unspecified)	M18AAP inhibitor 30, Hep lipid drop inconclusive (no result: L929 necroptosis)
O=C(O)C1CCCC2CN3CCc4c([nH]c5ccccc45)C3C(O)C21 (stereo unspecified)	M18AAP inhibitor 28 (no result: TNF necrop inh, L929 necroptosis, Tb hexokinase, RBBP9 inhibitor)
O=C(Nc1ccc(F)cc1)c1cc(-c2ccncc2)nc2c(Cl)cccc12	none (no result: TNF necrop inh, L929 necroptosis, Tb hexokinase, RBBP9 inhibitor)
O=c1[nH]c(CN2CCN(c3ccc(O)cc3)CC2)nc2scc(-c3ccc(Cl)cc3)c12	none
